Columns and labels:
Rattus norvegicus = species: Rattus norvegicus; assay: Percent of maximal extent of inhibition was calculated by fitting [35S]TBPS inhibition data to a sigmoid function (rat brain cortical P2 membranes).; format: functional
How it was run: (§1)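 Rat cortical P2 membranes washed in 200 mM NaCl/50 mM Na-K phosphate pH 7.4. Incubated with 2 nM [35S]TBPS, 5 µM GABA and compound at nine concentrations from 1 nM to 10 µM final (DMSO 0.5% final), 90 min at room temperature. Nonspecific binding was defined with 2 µM unlabeled TBPS. Read-out was filtration and scintillation counting. IC50 and Imax came from partial or full inhibition fits chosen by F-test. Values are mean ± SEM of 3-9 experiments.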

[1] = biological target: GABA-A receptor; anion channel; assay: Ability to allosterically modulate the binding of [35S]TBPS to gamma-aminobutyric-acid A receptor in rat brain cortical P2 membranes.; format: cell membranes, Membrane; how it was run: as §1
[2] = biological target: T1, GABA-A receptor; alpha-1/beta-2/gamma-2 (Homo sapiens) (UniProt P14867+P47870+P18507); assay: Hill value, slope calculated from GABA-current potentiation in Xenopus oocytes; format: functional, cell-based; settings: Oocyte
How it was run: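 Xenopus oocytes injected 1:1:1 with human α1, β2, γ2L cRNAs (~1 ng each per cell); two-electrode voltage clamp in frog Ringer (NaCl 115, KCl 2, CaCl2 1.8, HEPES 5 mM, pH 7.4). Steroid DMSO stocks diluted […] (DMSO 0.3% final). Increasing steroid applied on a GABA response set to ~5% of the 3 mM GABA maximum. Data fit to a four-parameter logistic; mean ± SEM.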

[3] = biological target: T2, GABA-A receptor; alpha-1/beta-2/gamma-2 (Homo sapiens, UniProt P14867+P18507+P47870); assay: Potentiation of GABA-activated currents in Xenopus oocytes expressing cloned human alpha-1-beta-2-gamma-2L subunits of GABA-A receptor; format: functional, cell-based, Oocyte
T2 sequence (P14867 whole entry): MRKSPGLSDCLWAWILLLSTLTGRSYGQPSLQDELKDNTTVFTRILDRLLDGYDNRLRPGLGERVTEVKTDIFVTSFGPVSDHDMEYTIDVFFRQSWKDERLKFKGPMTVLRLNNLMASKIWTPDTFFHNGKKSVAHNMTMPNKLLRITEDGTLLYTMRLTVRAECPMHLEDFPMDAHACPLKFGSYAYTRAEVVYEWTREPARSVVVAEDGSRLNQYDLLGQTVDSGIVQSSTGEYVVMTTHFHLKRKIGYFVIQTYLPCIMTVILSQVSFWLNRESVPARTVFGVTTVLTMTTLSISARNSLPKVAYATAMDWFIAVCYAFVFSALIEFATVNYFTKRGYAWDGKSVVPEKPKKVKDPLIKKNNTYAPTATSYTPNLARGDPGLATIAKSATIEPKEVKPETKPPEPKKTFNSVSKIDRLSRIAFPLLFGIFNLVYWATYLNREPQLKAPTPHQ
T2 sequence (P47870 whole entry): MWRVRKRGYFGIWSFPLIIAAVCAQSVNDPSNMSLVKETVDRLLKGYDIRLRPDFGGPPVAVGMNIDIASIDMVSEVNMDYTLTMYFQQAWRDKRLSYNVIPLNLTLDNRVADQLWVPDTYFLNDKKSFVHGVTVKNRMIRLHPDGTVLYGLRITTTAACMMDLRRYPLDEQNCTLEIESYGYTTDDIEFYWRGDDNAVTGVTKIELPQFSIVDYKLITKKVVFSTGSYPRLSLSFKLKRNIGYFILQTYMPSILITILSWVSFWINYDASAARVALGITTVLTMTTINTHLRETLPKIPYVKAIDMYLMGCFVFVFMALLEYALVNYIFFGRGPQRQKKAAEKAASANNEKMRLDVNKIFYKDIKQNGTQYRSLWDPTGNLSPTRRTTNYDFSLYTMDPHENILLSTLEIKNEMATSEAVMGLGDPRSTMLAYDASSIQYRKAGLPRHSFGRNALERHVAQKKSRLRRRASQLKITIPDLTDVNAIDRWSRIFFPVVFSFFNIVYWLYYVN
T2 sequence (P18507 whole entry): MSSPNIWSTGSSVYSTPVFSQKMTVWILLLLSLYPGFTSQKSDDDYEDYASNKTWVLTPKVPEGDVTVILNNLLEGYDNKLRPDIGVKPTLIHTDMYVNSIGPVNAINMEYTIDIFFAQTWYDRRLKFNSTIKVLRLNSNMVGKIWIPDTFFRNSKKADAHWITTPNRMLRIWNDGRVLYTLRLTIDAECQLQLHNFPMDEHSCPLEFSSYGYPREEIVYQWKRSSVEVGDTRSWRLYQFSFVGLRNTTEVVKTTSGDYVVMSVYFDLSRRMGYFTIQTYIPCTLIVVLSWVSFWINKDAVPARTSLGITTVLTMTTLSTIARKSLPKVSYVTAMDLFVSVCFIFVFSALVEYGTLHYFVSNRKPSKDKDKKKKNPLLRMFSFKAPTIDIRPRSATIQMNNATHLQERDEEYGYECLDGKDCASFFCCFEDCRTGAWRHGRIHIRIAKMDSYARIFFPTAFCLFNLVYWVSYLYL
How it was run: (§2)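 Xenopus oocytes were injected with human α1, β2 and γ2L cRNAs at 1:1:1, ~1 ng each. Two-electrode voltage clamp was done in frog Ringer (HEPES 5 mM, pH 7.4). Currents were scaled to the maximum elicited by 3 mM GABA. Steroid was applied in increasing concentrations to a fixed GABA response of ~0.05 fractional current, with DMSO 0.3% final. Data were fitted to a four-parameter logistic and given as mean ± SEM.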

[4] = biological target: T1, GABA-A receptor; alpha-1/beta-2/gamma-2 (Homo sapiens); assay: Efficacy as fractional response (FR) relative to GABA maximal current elicited in Xenopus oocytes; format: functional, cell-based; settings: Oocyte; how it was run: as §2

CC(=O)[C@H]1CC[C@H]2[C@@H]3CC[C@@H]4C[C@](C)(O)CC[C@]4(C)[C@H]3CC[C@]12C
Imax (Rattus norvegicus): 104%

CC(=O)[C@H]1CC[C@H]2[C@@H]3CC[C@H]4C[C@@](O)(CC(N)=O)CC[C@]4(C)[C@H]3CC[C@]12C
Imax (Rattus norvegicus): 28% | IC50 [1]: > 10000 nM

C#C[C@@]1(O)CC[C@@]2(C)[C@@H](CC[C@@H]3[C@@H]2CC[C@]2(C)[C@@H](C(C)=O)CC[C@@H]32)C1
Imax (Rattus norvegicus): 93% | IC50 [1]: 64 nM

C=CC[C@@]1(O)CC[C@@]2(C)[C@@H](CC[C@@H]3[C@@H]2CC[C@]2(C)[C@@H](C(C)=O)CC[C@@H]32)C1
Imax (Rattus norvegicus): 59% | IC50 [1]: 231 nM

CC(=O)[C@H]1CC[C@H]2[C@@H]3CC[C@H]4C[C@@](O)(COCc5ccccc5)CC[C@]4(C)[C@H]3CC[C@]12C
Imax (Rattus norvegicus): 57% | Hill coefficient [2]: 1.6 | IC50 [1]: 376 nM

CC(C)(C)OC(=O)c1ncn2c1C1CCCN1C(=O)c1c(Br)cccc1-2 (configuration not stated)
Imax (Rattus norvegicus): 27% | IC50 [1]: 6.1 nM

COC[C@@]1(O)CC[C@@]2(C)[C@H](CC[C@@H]3[C@@H]2CC[C@]2(C)[C@@H](C(C)=O)CC[C@@H]32)C1
Imax (Rattus norvegicus): 103% | IC50 [1]: 40 nM

C=C=CC[C@@]1(O)CC[C@@]2(C)[C@@H](CC[C@@H]3[C@@H]2CC[C@]2(C)[C@@H](C(C)=O)CC[C@@H]32)C1
Imax (Rattus norvegicus): 57% | IC50 [1]: 365 nM

CC(=O)[C@H]1CC[C@H]2[C@@H]3CC[C@H]4C[C@@](O)(CN=[N+]=[N-])CC[C@]4(C)[C@H]3CC[C@]12C
Imax (Rattus norvegicus): 99% | EC50 [3]: 150 nM | Efficacy [4]: 0.8 | IC50 [1]: 27 nM

CC(=O)[C@H]1CC[C@H]2[C@@H]3CC[C@H]4C[C@@](O)(CBr)CC[C@]4(C)[C@H]3CC[C@]12C
Imax (Rattus norvegicus): 44% | IC50 [1]: 224 nM

CC(=O)[C@H]1CC[C@H]2[C@@H]3CC[C@H]4C[C@@](O)(CO)CC[C@]4(C)[C@H]3CC[C@]12C
Imax (Rattus norvegicus): 101% | EC50 [3]: ~20000 nM | IC50 [1]: 2130 nM

CC[C@@]1(O)CC[C@@]2(C)[C@@H](CC[C@@H]3[C@@H]2CC[C@]2(C)[C@@H](C(C)=O)CC[C@@H]32)C1
Imax (Rattus norvegicus): 69% | IC50 [1]: 257 nM

C#CC[C@@]1(O)CC[C@@]2(C)[C@@H](CC[C@@H]3[C@@H]2CC[C@]2(C)[C@@H](C(C)=O)CC[C@@H]32)C1
Imax (Rattus norvegicus): 43% | IC50 [1]: 50 nM

CCCOC[C@@]1(O)CC[C@@]2(C)[C@@H](CC[C@@H]3[C@@H]2CC[C@]2(C)[C@@H](C(C)=O)CC[C@@H]32)C1
Imax (Rattus norvegicus): 94% | IC50 [1]: 655 nM

CC[C@@]1(O)CC[C@@]2(C)[C@H](CC[C@@H]3[C@@H]2CC[C@]2(C)[C@@H](C(C)=O)CC[C@@H]32)C1
Imax (Rattus norvegicus): 95% | IC50 [1]: 135 nM

CCCC(C)C1(CC)C(=O)NC(=O)NC1=O (configuration not stated)
Imax (Rattus norvegicus): 100% | Hill coefficient [2]: 1

CN1C(=O)CN=C(c2ccccc2)c2cc(Cl)ccc21
Imax (Rattus norvegicus): 49%

CC(=O)[C@H]1CC[C@H]2[C@@H]3CC[C@H]4C[C@@](O)(CI)CC[C@]4(C)[C@H]3CC[C@]12C
Imax (Rattus norvegicus): 50% | IC50 [1]: 702 nM

CC(=O)[C@H]1CC[C@H]2[C@@H]3CC[C@H]4C[C@@](O)(CN(C)C)CC[C@]4(C)[C@H]3CC[C@]12C
Imax (Rattus norvegicus): 0% | EC50 [3]: > 50000 nM | IC50 [1]: > 10000 nM

CC(=O)[C@H]1CC[C@H]2[C@@H]3CC[C@H]4C[C@@](O)(CCl)CC[C@]4(C)[C@H]3CC[C@]12C
Imax (Rattus norvegicus): 33% | IC50 [1]: 71 nM

C=C[C@@]1(O)CC[C@@]2(C)[C@@H](CC[C@@H]3[C@@H]2CC[C@]2(C)[C@@H](C(C)=O)CC[C@@H]32)C1
Imax (Rattus norvegicus): 94% | IC50 [1]: 120 nM

C=C[C@@]1(O)CC[C@@]2(C)[C@H](CC[C@@H]3[C@@H]2CC[C@]2(C)[C@@H](C(C)=O)CC[C@@H]32)C1
Imax (Rattus norvegicus): 103% | IC50 [1]: 43 nM

C#C[C@@]1(O)CC[C@@]2(C)[C@H](CC[C@@H]3[C@@H]2CC[C@]2(C)[C@@H](C(C)=O)CC[C@@H]32)C1
Imax (Rattus norvegicus): 101%

C#CC[C@@]1(O)CC[C@@]2(C)[C@H](CC[C@@H]3[C@@H]2CC[C@]2(C)[C@@H](C(C)=O)CC[C@@H]32)C1
Imax (Rattus norvegicus): 101% | IC50 [1]: 214 nM

CC(=O)[C@H]1CC[C@H]2[C@@H]3CC[C@H]4C[C@](C)(O)CC[C@]4(C)[C@H]3CC[C@]12C [GANAXOLONE]
Imax (Rattus norvegicus): 94% | EC50 [3]: 260 nM | Efficacy [4]: 0.8 | IC50 [1]: 80 nM

C=CCC[C@@]1(O)CC[C@@]2(C)[C@@H](CC[C@@H]3[C@@H]2CC[C@]2(C)[C@@H](C(C)=O)CC[C@@H]32)C1
Imax (Rattus norvegicus): 59% | IC50 [1]: 325 nM

CC(=O)[C@H]1CC[C@H]2[C@@H]3CC[C@H]4C[C@@](O)(C(F)(F)F)CC[C@]4(C)[C@H]3CC[C@]12C
Imax (Rattus norvegicus): 44% | EC50 [3]: 390 nM | Efficacy [4]: 0.3 | IC50 [1]: 266 nM

CC(=O)[C@H]1CC[C@H]2[C@@H]3CC[C@H]4C[C@@](O)(CC#N)CC[C@]4(C)[C@H]3CC[C@]12C
Imax (Rattus norvegicus): 38% | Hill coefficient [2]: 1 | IC50 [1]: 614 nM

CC(=O)[C@H]1CC[C@H]2[C@@H]3CC[C@H]4C[C@@](O)(CF)CC[C@]4(C)[C@H]3CC[C@]12C
Imax (Rattus norvegicus): 79% | IC50 [1]: 228 nM

COC[C@@]1(O)CC[C@@]2(C)[C@@H](CC[C@@H]3[C@@H]2CC[C@]2(C)[C@@H](C(C)=O)CC[C@@H]32)C1
Imax (Rattus norvegicus): 104% | IC50 [1]: 76 nM

CCC[C@@]1(O)CC[C@@]2(C)[C@@H](CC[C@@H]3[C@@H]2CC[C@]2(C)[C@@H](C(C)=O)CC[C@@H]32)C1
Imax (Rattus norvegicus): 42% | IC50 [1]: 173 nM

CC(=O)[C@H]1CC[C@H]2[C@@H]3CC[C@@H]4C[C@@](O)(CCl)CC[C@]4(C)[C@H]3CC[C@]12C
Imax (Rattus norvegicus): 103% | IC50 [1]: 243 nM

CC(=O)[C@H]1CC[C@H]2[C@@H]3CC[C@H]4C[C@H](O)CC[C@]4(C)[C@H]3CC[C@]12C [BREXANOLONE]
Imax (Rattus norvegicus): 95% | EC50 [3]: 160 nM | Efficacy [4]: 0.91 | IC50 [1]: 51 nM

CCOC[C@@]1(O)CC[C@@]2(C)[C@@H](CC[C@@H]3[C@@H]2CC[C@]2(C)[C@@H](C(C)=O)CC[C@@H]32)C1
Imax (Rattus norvegicus): 104% | IC50 [1]: 230 nM

Source: ChEMBL document CHEMBL1130321, “Synthesis and in vitro activity of 3 beta-substituted-3 alpha-hydroxypregnan-20-ones: allosteric modulators of the GABAA receptor” (J Med Chem, 1997)
